Marks after values point to notes of the source that are not given here.
How the values were obtained:
MsJHEH [1] = biological target: T1, MsJHEH (Manduca sexta, UniProt Q25489); assay: Partition assay with radiolabeled general epoxide substrates, MsJHEH; type: biochemical; details: 100 mM sodium phosphate, pH 8.0, 50 μM substrate, 1% ethanol, 0.1 mg ml^−1 BSA, 30°C; corrected for background hydrolysis
T1 sequence (Q25489 1-462): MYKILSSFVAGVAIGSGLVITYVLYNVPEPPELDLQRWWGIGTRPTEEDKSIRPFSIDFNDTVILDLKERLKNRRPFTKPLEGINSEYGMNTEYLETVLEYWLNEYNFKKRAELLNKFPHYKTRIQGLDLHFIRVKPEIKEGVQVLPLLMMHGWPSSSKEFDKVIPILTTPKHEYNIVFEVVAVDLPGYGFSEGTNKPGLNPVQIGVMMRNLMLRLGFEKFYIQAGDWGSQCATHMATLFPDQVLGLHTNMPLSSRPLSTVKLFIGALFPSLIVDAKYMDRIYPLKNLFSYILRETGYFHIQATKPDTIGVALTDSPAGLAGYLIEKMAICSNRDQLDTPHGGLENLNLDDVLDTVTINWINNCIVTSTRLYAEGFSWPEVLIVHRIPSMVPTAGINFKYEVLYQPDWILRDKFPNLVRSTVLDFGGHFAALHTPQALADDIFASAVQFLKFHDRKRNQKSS
Outline: (§1)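 Microsomal enzyme came from baculovirus-infected High Five cells (MOI 0.5, 65 h p.i., Triton X-100 extract, 163,000 xg supernatant). Partition assay used tritium-labeled cis-stilbene oxide, trans-stilbene oxide or t-DPPO. Enzyme amount was set so at most 15% of substrate was hydrolyzed. Assays were run in triplicate and repeated at least three times. Results are mean ± standard deviation.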

Hv-mEH1 [2] = biological target: T2, Hv-mEH1 (Chloridea virescens, UniProt L7R9X8); assay: Partition assay with radiolabeled general epoxide substrates, Hv-mEH1; type: biochemical, Heliothis virescens; details: 100 mM sodium phosphate, pH 8.0, 50 μM substrate, 1% ethanol, 0.1 mg ml^−1 BSA, 30°C; corrected for background hydrolysis
Outline: as §1

Hv-mEH1 [3] = biological target: T2, Hv-mEH1; assay: Fluorescent substrate assay, Hv-mEH1; type: biochemical, Heliothis virescens; details: 50 mM Tris-HCl, pH 8.0, 5 μM substrate (25 μM for CMNGC), 100 μM OTFP, 1% DMSO, 0.1 mg ml^−1 BSA, 30°C
Outline: (§2)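 Enzyme was microsomal fraction from High Five cells infected with recombinant baculovirus (MOI 0.5, 27°C, 65 h p.i.), solubilized with 0.5% Triton X-100, and taken as the 163,000 xg supernatant. Enzyme was preincubated 5 min with OTFP before α-cyanoester/carbonate epoxide substrate was added. Fluorescence (ex 330/em 465 nm) was read every 30 s for 10 min. Aldehyde product was quantified against a 6-methoxy-2-naphthaldehyde standard curve. No-OTFP controls measured ester hydrolysis. Quadruplicate wells, ≥3 plates.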

[4] = biological target: T3, hmEH (human microsomal EH, EPHX1) (Homo sapiens, UniProt P07099); assay: Fluorescent substrate assay, hmEH; type: biochemical; details: 50 mM Tris-HCl, pH 8.0, 5 μM substrate, 100 μM OTFP, 1% DMSO, 0.1 mg ml^−1 BSA, 30°C
T3 sequence (P07099 1-455): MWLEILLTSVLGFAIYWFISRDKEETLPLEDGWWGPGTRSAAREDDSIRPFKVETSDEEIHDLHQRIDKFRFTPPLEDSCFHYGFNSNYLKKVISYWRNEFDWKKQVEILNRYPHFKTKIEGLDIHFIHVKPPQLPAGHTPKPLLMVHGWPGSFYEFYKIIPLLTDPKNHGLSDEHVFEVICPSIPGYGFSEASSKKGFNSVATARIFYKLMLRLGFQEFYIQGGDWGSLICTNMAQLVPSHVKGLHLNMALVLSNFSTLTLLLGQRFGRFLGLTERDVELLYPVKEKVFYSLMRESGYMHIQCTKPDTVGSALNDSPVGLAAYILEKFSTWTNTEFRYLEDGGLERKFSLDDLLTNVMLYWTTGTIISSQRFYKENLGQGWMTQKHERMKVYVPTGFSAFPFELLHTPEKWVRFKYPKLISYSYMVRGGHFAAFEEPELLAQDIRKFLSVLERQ

MsJHEH [5] = biological target: T1, MsJHEH; assay: Fluorescent substrate assay, MsJHEH; type: biochemical; details: 50 mM Tris-HCl, pH 8.0, 5 μM substrate (25 μM for CMNGC), 100 μM OTFP, 1% DMSO, 0.1 mg ml^−1 BSA, 30°C
Outline: as §2

MsJHEH [6] = biological target: T1, MsJHEH; details: cited from earlier work
Hv-mEH1 [7] = biological target: T2, Hv-mEH1; assay: JH III partition assay and kinetic constant determination, Hv-mEH1; type: biochemical, Heliothis virescens
Outline: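 Recombinant enzyme expressed in baculovirus-infected High Five cells (MOI 0.5, 27°C, harvested 65 h p.i.). Used the Triton X-100-solubilized microsomal supernatant. Tritiated JH III partition assay at eight concentrations (96 to 11,190 nM), with 1% ethanol and 0.1 mg ml−1 BSA. Ran 5 to 30 min with ≤15% hydrolysis, non-enzymatic background subtracted. KM/Vmax fitted by enzyme kinetics, triplicate, repeated three times.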

Bommo-JHEH = details: ref Zhang et al., 2005; cited from earlier work
[8] = biological target: T3, hmEH (human microsomal EH, EPHX1); details: 25 μM CMNGC; ref Morisseau et al., 2011; cited from earlier work

SMILES | Specific Activity MsJHEH (MsJHEH [1]) | Specific Activity Hv-mEH1 (Hv-mEH1 [2]) | Specific Activity Hv-mEH1 with fluorescent substrates (Hv-mEH1 [3]) | Specific Activity hmEH with fluorescent substrates [4] | Specific Activity MsJHEH with fluorescent substrates (MsJHEH [5]) | also measured
c1ccc([C@@H]2O[C@H]2c2ccccc2)cc1 (relative stereo) [t-SO, trans-stilbene oxide] | 2.1 ± 0.3 nmol/min/mg | 0.3 ± 0.01 nmol/min/mg |  |  |  | 
COc1ccc2cc(C(C#N)OC(=O)OCC3OC3(C)C)ccc2c1 (stereo not drawn) [MNiPC, cyano-(6-methoxy-naphthalen-2-yl)-methyl 3,3-dimethyl-oxiranylmethyl carbonate] |  |  | 3.7 ± 1.1 nmol/min/mg | < 1.0 nmol/min/mg | 1.3 ± 0.5 nmol/min/mg | 
COC(=O)/C=C(\C)CC/C=C(\C)CC[C@H]1OC1(C)C [JH III, juvenile hormone (JH) III] |  |  |  |  |  | Vmax of MsJHEH for JH III (MsJHEH [6]; ref Severson et al., 2002): 59 nmol/min/mg; specificity constant of MsJHEH for JH III (MsJHEH [6]; ref Touhara and Prestwich, 1993): 290000 M⁻¹ s⁻¹; specificity constant (kcat/KM ratio) of Hv-mEH1 for JH III (Hv-mEH1 [7]): 630 M⁻¹ s⁻¹; Vmax of Hv-mEH1 for JH III (Hv-mEH1 [7]; 100 mM sodium phosphate, pH 8.0, 30°C, JH III diol formed): 1.7 ± 0.1 nmol/min/mg; kcat of Hv-mEH1 for JH III (Hv-mEH1 [7]; calculated using estimated molecular mass of 53.1 kDa): 0.002 s⁻¹; specificity constant of Bommo-JHEH for JH III (Bommo-JHEH): 77000 M⁻¹ s⁻¹
c1ccc(CC2OC2c2ccccc2)cc1 (stereo not drawn) [t-DPPO, trans-diphenylpropene oxide] | 18.3 ± 4.0 nmol/min/mg | 0.1 ± 0.04 nmol/min/mg |  |  |  | 
COc1ccc2cc(C(C#N)OC(=O)OCC3CO3)ccc2c1 (stereo not drawn) [CMNGC, cyano(6-methoxy-naphthalen-2-yl)methyl oxiran-2-ylmethyl carbonate] |  |  | 0.03 ± 0.001 nmol/min/mg |  | 3.3 ± 0.2 nmol/min/mg | Specific Activity hmEH with CMNGC [8]: 25 ± 2 ^b nmol min^−1 mg^−1
COc1ccc2cc(C(C#N)OC(=O)C[C@@H]3O[C@H]3c3ccccc3)ccc2c1 (relative stereo) [MNPE, cyano(2-methoxynaphthalen-6-yl)methyl trans-(2-(3-phenyloxiran-2-yl))acetate] |  |  | 138 ± 9 nmol/min/mg | < 1.0 nmol/min/mg | 8.9 ± 0.4 nmol/min/mg | 
CC[C@@H]1O[C@H]1COC(=O)OC(C#N)c1ccc2cc(OC)ccc2c1 (relative stereo) [MNPEC, cyano-(6-methoxy-naphthalen-2-yl)-methyl trans-((3-ethyl-oxiran-2-yl)methyl) carbonate] |  |  | 122 ± 11 nmol/min/mg | < 1.0 nmol/min/mg | 0.8 ± 0.1 nmol/min/mg | 
c1ccc([C@H]2O[C@H]2c2ccccc2)cc1 [c-SO, cis-stilbene oxide] | 3.7 ± 0.5 nmol/min/mg | 45.8 ± 7.0 nmol/min/mg |  |  |  | 
COc1ccc2cc(C(C#N)OC(=O)OC[C@@H]3O[C@H]3c3ccccc3)ccc2c1 (relative stereo) [MNPC, cyano(6-methoxy-naphthalen-2-yl)methyl trans-[(3-phenyloxiran-2-yl)methyl] carbonate] |  |  | 816 ± 140 nmol/min/mg | < 1.0 nmol/min/mg | 29 ± 18 nmol/min/mg | 
CCC[C@@H]1O[C@H]1CC(=O)OC(C#N)c1ccc2cc(OC)ccc2c1 (relative stereo) [MNHE, cyano(2-methoxynaphthalen-6-yl)methyl trans-2-(3-propyloxiran-2-yl)acetate] |  |  | 1,180 ± 8 nmol min^−1 mg^−1 | < 1.0 nmol/min/mg | 38 ± 3 nmol/min/mg | 

Source: article PMC3577957 (Insect biochemistry and molecular biology, 2012)
